Test results reported in ChEMBL document CHEMBL3112583, “Modular construction of quaternary hemiaminal-based inhibitor candidates and their in cellulo assessment with HIV-1 protease” (Bioorg Med Chem, 2013).
Calls of active or inactive are those of the source. The calls are words filed in the database; no cut-off is given here.

Columns and labels:
MDR1 (ABCB1, P-gp) [1] = molecular target: T1, MDR1 (ABCB1, P-gp) (Homo sapiens, UniProt P08183); test: Inhibition of MDR1 (unknown origin) expressed in mouse NIH/3T3 cells assessed as inhibition of mitoxatrone efflux at 2 uM after 1 hr by FACS analysis; assay type: cell-based; conditions: NIH/3T3 cells expressing MDR1, probe mitoxantrone (printed: mitoxatrone)
BCRP (ABCG2) [2] = molecular target: T2, BCRP (ABCG2) (Homo sapiens, UniProt Q9UNQ0); test: Inhibition of BCRP (unknown origin) expressed in mouse NIH/3T3 cells assessed as inhibition of mitoxatrone efflux at 10 uM after 1 hr by FACS analysis; assay type: cell-based, NIH3T3; conditions: NIH/3T3 cells expressing BCRP, probe mitoxantrone (printed: mitoxatrone)
T2 sequence (Q9UNQ0 whole entry): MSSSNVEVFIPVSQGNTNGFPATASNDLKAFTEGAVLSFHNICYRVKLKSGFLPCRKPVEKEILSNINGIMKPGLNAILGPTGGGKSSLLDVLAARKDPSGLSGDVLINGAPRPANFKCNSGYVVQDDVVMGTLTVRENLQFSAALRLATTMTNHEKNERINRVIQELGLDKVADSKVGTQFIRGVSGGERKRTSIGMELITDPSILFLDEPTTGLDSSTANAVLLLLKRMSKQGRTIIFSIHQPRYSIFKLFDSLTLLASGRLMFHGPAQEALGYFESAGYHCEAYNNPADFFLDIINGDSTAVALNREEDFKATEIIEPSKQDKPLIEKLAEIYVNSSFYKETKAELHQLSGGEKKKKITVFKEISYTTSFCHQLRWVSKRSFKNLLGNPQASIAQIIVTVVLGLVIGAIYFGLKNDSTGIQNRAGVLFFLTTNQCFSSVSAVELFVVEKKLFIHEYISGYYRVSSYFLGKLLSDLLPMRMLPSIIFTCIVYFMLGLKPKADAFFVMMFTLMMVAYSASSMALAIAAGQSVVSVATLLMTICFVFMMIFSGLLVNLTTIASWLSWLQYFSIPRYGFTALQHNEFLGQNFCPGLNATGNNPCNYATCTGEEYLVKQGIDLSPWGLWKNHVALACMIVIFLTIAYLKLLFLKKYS

BCRP (ABCG2) [3] = molecular target: T2, BCRP (ABCG2); test: Inhibition of BCRP (unknown origin) expressed in mouse NIH/3T3 cells assessed as inhibition of mitoxatrone efflux at 2 uM after 1 hr by FACS analysis; assay type: cell-based, NIH3T3; conditions: NIH/3T3 cells expressing BCRP, probe mitoxantrone (printed: mitoxatrone)
MDR1 (ABCB1, P-gp) [4] = molecular target: T1, MDR1 (ABCB1, P-gp); test: Inhibition of MDR1 (unknown origin) expressed in mouse NIH/3T3 cells assessed as inhibition of mitoxatrone efflux at 10 uM after 1 hr by FACS analysis; assay type: cell-based, NIH3T3; conditions: NIH/3T3 cells expressing MDR1, probe mitoxantrone (printed: mitoxatrone)
[5] = Cytotoxicity against mouse NIH/3T3 cells expressing pgp assessed as cell survival at >30 to 50 uM after 72 hrs by MTT assay; assay type: ADME, cell-based, NIH3T3; conditions: NIH/3T3 cells expressing P-gp
Protease [6] = molecular target: T3, Protease (Human immunodeficiency virus 1, UniProt Q9YQ12); test: Inhibition of HIV-1 recombinant protease using DABCYL-GABA-Ser-Asn-Tyr-Pro-Ile-Val-Gln-EDANS as substrate incubated for 30 mins prior to substrate addition by Dixon plot analysis
Protease [7] = molecular target: T3, Protease; test: Inhibition of HIV-1 recombinant protease using DABCYL-GABA-Ser-Asn-Tyr-Pro-Ile-Val-Gln-EDANS as substrate incubated for 30 mins prior to substrate addition by Hanes plot analysis
Protease [8] = molecular target: T3, Protease; test: Inhibition of HIV-1 recombinant protease using DABCYL-GABA-Ser-Asn-Tyr-Pro-Ile-Val-Gln-EDANS as substrate incubated for 30 mins prior to substrate addition by Lineweaver-Burk plot analysis
[9] = molecular target: Protease (Human immunodeficiency virus 1) (UniProt Q9YQ12); test: Inhibition of HIV-1 protease in human T cells assessed as increase in eGFP expression at 1 to 100 uM after 24 hrs by flow cytometry; assay type: cell-based; conditions: T-cell
How it was run: (§1)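 SupT1 T cells carry an HIV-1 protease–Gal4 fusion under a tetracycline-inducible promoter and a Gal4-responsive eGFP reporter. They were kept in RPMI 1640 with 10% FBS and 1% penicillin/streptomycin at 37 °C in 5% CO₂. Cells were grown 24 h with 1–100 µM compound, with indinavir (0.0001–10 µM) as reference, then induced with […] doxycycline. eGFP was read 48 h later by flow cytometry (ex 488/em 530 nm).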

[10] = Cytotoxicity against human HEK293 cells assessed as cell survival after 72 hrs by MTT assay
[11] = Cytotoxicity against mouse NIH/3T3 cells assessed as cell survival after 72 hrs by MTT assay
[12] = Cytotoxicity against human HEK293 cells expressing BCRP assessed as cell survival after 72 hrs by MTT assay
[13] = molecular target: Protease (Human immunodeficiency virus 1) (UniProt Q9YQ12); test: Inhibition of HIV-1 protease in human T cells assessed as increase in eGFP expression at 0.1 uM after 24 hrs by flow cytometry; assay type: cell-based; conditions: T-cell
HEK293 [14] = test: Cytotoxicity against human HEK293 cells assessed as cell survival after 72 hrs by MTT assay; assay type: cell-based; conditions: hek293, 72 h
How it was run: (§2)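 HEK293 cells stably transfected with BCRP, or with empty vector (HEK293-pcDNA3) as parental control, kept in high-glucose DMEM with 10% FBS, 1% penicillin/streptomycin and 0.75 mg/mL G418, at 37 °C in humidified 5% CO₂. Cells were exposed for 72 h to increasing compound concentrations, and survival was read by MTT colorimetric assay. IC50 is the mean ± sd of at least three independent experiments.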

HEK293 [15] = test: Cytotoxicity against human HEK293 cells expressing BCRP assessed as cell survival after 72 hrs by MTT assay; assay type: ADME, cell-based; conditions: hek293, 72 h; how it was run: as §2
[16] = Cytotoxicity against mouse NIH/3T3 cells assessed as cell survival after 72 hrs by MTT assay; assay type: cell-based, NIH3T3
[17] = (§3) Cytotoxicity against mouse NIH/3T3 cells expressing pgp assessed as cell survival after 72 hrs by MTT assay; assay type: ADME, cell-based, NIH3T3; conditions: NIH/3T3 cells expressing P-gp
[18] = molecular target: Protease (Human immunodeficiency virus 1) (UniProt Q9YQ12); test: Inhibition of HIV-1 protease in human T cells assessed as increase in eGFP expression at >20 uM after 24 hrs by flow cytometry; assay type: cell-based; conditions: T-cell; how it was run: as §1
[19] = Cytotoxicity against human HEK293 cells assessed as cell survival after 72 hrs by MTT assay; remark: listed apart in the source
[20] = Cytotoxicity against mouse NIH/3T3 cells assessed as cell survival after 72 hrs by MTT assay; remark: listed apart in the source
[21] = Cytotoxicity against human HEK293 cells expressing BCRP assessed as cell survival after 72 hrs by MTT assay; remark: listed apart in the source
[22] = Cytotoxicity against mouse NIH/3T3 cells expressing pgp assessed as cell survival after 72 hrs by MTT assay; conditions: NIH/3T3 cells expressing P-gp
NIH3T3 = test: as §3; assay type: ADME, cell-based; conditions: nih3t3, 72 h

T1 sequence (P08183 whole entry): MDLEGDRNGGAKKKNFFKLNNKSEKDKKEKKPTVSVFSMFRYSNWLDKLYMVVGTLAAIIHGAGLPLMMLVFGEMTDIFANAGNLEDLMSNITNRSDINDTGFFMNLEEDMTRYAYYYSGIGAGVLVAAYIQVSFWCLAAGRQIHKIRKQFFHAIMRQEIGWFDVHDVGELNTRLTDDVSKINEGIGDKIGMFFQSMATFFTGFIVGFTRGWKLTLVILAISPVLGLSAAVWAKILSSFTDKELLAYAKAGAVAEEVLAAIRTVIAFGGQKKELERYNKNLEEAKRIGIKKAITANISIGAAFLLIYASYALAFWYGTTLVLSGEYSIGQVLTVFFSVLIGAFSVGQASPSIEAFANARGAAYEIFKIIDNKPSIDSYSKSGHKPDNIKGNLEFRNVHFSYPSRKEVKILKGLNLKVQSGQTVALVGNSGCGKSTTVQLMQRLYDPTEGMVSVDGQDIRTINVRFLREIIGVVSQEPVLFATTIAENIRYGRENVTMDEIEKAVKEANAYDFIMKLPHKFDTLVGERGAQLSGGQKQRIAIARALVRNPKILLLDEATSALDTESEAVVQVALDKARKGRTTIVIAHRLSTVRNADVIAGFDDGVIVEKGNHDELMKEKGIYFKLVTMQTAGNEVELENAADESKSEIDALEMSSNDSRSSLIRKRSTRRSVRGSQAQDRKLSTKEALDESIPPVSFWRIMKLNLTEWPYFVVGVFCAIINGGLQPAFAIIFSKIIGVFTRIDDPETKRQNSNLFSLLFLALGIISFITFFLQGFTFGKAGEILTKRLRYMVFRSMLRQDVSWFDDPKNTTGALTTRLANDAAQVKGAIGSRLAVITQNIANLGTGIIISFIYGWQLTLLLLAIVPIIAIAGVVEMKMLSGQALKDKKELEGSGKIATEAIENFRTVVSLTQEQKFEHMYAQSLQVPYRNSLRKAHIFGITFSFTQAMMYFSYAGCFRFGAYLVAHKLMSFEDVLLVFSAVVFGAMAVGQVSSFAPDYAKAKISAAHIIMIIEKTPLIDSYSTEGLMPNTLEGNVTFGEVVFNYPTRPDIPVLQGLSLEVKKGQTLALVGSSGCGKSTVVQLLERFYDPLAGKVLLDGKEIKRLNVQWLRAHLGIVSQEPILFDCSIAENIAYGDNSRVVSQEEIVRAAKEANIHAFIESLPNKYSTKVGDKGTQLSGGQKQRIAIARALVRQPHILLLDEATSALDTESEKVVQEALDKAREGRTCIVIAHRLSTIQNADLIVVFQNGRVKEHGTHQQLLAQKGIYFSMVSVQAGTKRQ
Sequence of Protease (Human immunodeficiency virus 1) (Q9YQ12 as listed by the source): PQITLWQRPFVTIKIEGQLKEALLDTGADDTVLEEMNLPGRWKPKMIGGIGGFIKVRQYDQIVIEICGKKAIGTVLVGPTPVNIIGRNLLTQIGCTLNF
T3 sequence (Q9YQ12 whole entry): as the sequence (Q9YQ12 as listed by the source) above

COc1cc2c(cc1OC)CN(CCc1ccc(NC(=O)c3cccc4c(=O)c5cccc(OC)c5[nH]c34)cc1)CC2
inhibition at 1 h, 2 µM (MDR1 (ABCB1, P-gp) [1]): 110%

CN(C)N(Cc1ccccc1)C(=O)N[C@H](C=O)Cc1ccccc1
inhibition at 1 h, 10 µM (BCRP (ABCG2) [2]): 8.1%
inhibition at 1 h, 2 µM (BCRP (ABCG2) [3]): 0.2%
inhibition at 1 h, 10 µM (MDR1 (ABCB1, P-gp) [4]): 8.1%
inhibition at 1 h, 2 µM (MDR1 (ABCB1, P-gp) [1]): 2.3%
IC50 at 72 h [5]: 100 µM
Ki (Protease [6]): 492 µM
Ki (Protease [7]): 406 µM
Ki (Protease [8]): 528 µM
inhibition [9]: inactive
IC50 at 72 h [10]: 56.3 µM
IC50 at 72 h [11]: 68.8 µM
IC50 at 72 h [12]: 57.2 µM

CC(C)(C)NC(=O)[C@@H]1CN(Cc2cccnc2)CCN1C[C@@H](O)C[C@@H](Cc1ccccc1)C(=O)N[C@H]1c2ccccc2C[C@H]1O
inhibition [13]: Active

CC(C)(C)NC(=O)[C@@H]1C[C@@H]2CCCC[C@@H]2CN1C[C@@H](O)[C@H](Cc1ccccc1)NC(=O)[C@H](CC(N)=O)NC(=O)c1ccc2ccccc2n1
Activity (HEK293 [14]): Not Active
Activity (HEK293 [15]): Not Active
IC50 at 72 h [16]: 37 µM
IC50 at 72 h [17]: 49 µM

O=C[C@H](Cc1ccccc1)NC(=O)N(Cc1cccc(O)c1)N1CCCCC1
inhibition at 1 h, 10 µM (BCRP (ABCG2) [2]): 8.4%
inhibition at 1 h, 2 µM (BCRP (ABCG2) [3]): 2.5%
inhibition at 1 h, 10 µM (MDR1 (ABCB1, P-gp) [4]): 4.8%
inhibition at 1 h, 2 µM (MDR1 (ABCB1, P-gp) [1]): 4.6%
IC50 at 72 h [5]: 43.5 µM
Ki (Protease [6]): 144 µM
Ki (Protease [7]): 242 µM
Ki (Protease [8]): 272 µM
inhibition [18]: Active
IC50 at 72 h [10]: 35.3 µM
IC50 at 72 h [11]: 42.1 µM
IC50 at 72 h [12]: 23.1 µM

COc1cccc(CN(C(=O)N[C@H](C=O)Cc2ccccc2)N2CCCCC2)c1
inhibition at 1 h, 10 µM (BCRP (ABCG2) [2]): 8.1%
inhibition at 1 h, 2 µM (BCRP (ABCG2) [3]): 0.9%
inhibition at 1 h, 10 µM (MDR1 (ABCB1, P-gp) [4]): 22.7%
inhibition at 1 h, 2 µM (MDR1 (ABCB1, P-gp) [1]): 7.7%
IC50 at 72 h [5]: 46.8 µM
Ki (Protease [6]): 334 µM
Ki (Protease [7]): 410 µM
Ki (Protease [8]): 320 µM
inhibition [18]: Active
IC50 at 72 h [10]: 42.6 µM
IC50 at 72 h [11]: 39.4 µM
IC50 at 72 h [12]: 37.2 µM

O=C[C@H](Cc1ccccc1)N(Cc1ccccc1)C(=O)N(Cc1ccccc1)N1CCCCC1
inhibition at 1 h, 10 µM (BCRP (ABCG2) [2]): 8.8%
inhibition at 1 h, 2 µM (BCRP (ABCG2) [3]): 1.8%
inhibition at 1 h, 10 µM (MDR1 (ABCB1, P-gp) [4]): 15%
inhibition at 1 h, 2 µM (MDR1 (ABCB1, P-gp) [1]): 1.8%
Ki (Protease [6]): 993 µM
Ki (Protease [7]): 1120 µM
Ki (Protease [8]): 463 µM
inhibition [9]: inactive
IC50 at 72 h [19]: 17.6 µM
IC50 at 72 h [20]: 11.2 µM
IC50 at 72 h [21]: 12.8 µM
IC50 at 72 h [22]: 12.8 µM

O=C[C@H](Cc1ccccc1)NC(=O)N(Cc1ccccc1)N1CCCCC1
inhibition at 1 h, 10 µM (BCRP (ABCG2) [2]): 0.3%
inhibition at 1 h, 2 µM (BCRP (ABCG2) [3]): 0.2%
inhibition at 1 h, 10 µM (MDR1 (ABCB1, P-gp) [4]): 6.4%
inhibition at 1 h, 2 µM (MDR1 (ABCB1, P-gp) [1]): 5.5%
IC50 at 72 h [5]: 48.6 µM
Ki (Protease [6]): 292 µM
Ki (Protease [7]): 257 µM
Ki (Protease [8]): 172 µM
inhibition [18]: Active
IC50 at 72 h [10]: 37.6 µM
IC50 at 72 h [11]: 42.6 µM
IC50 at 72 h [12]: 34.8 µM

O=C[C@H](Cc1ccccc1)NC(=O)N(Cc1ccccc1)N1CCOCC1
inhibition at 1 h, 10 µM (BCRP (ABCG2) [2]): 3.3%
inhibition at 1 h, 2 µM (BCRP (ABCG2) [3]): 0.2%
inhibition at 1 h, 10 µM (MDR1 (ABCB1, P-gp) [4]): 11.5%
inhibition at 1 h, 2 µM (MDR1 (ABCB1, P-gp) [1]): 7.1%
Activity (HEK293 [14]): Not Active
Activity (HEK293 [15]): Not Active
IC50 at 72 h [16]: 79.8 µM
Activity (NIH3T3): Not Active
Ki (Protease [6]): 996 µM
Ki (Protease [7]): 366 µM
Ki (Protease [8]): 317 µM
inhibition [9]: inactive

O=C[C@H](Cc1ccc(O)cc1)NC(=O)N(Cc1ccccc1)N1CCCCC1
inhibition at 1 h, 10 µM (BCRP (ABCG2) [2]): 2.5%
inhibition at 1 h, 2 µM (BCRP (ABCG2) [3]): 0.9%
inhibition at 1 h, 10 µM (MDR1 (ABCB1, P-gp) [4]): 3%
inhibition at 1 h, 2 µM (MDR1 (ABCB1, P-gp) [1]): 1.1%
IC50 at 72 h [5]: 71.2 µM
Ki (Protease [6]): 306 µM
Ki (Protease [7]): 342 µM
Ki (Protease [8]): 395 µM
inhibition [9]: inactive
IC50 at 72 h [10]: 52.4 µM
IC50 at 72 h [11]: 58.6 µM
IC50 at 72 h [12]: 47.9 µM
